Reference: the RNAGym collection of RNA variant scans (doi:10.1126/science.aae0568)
Variants at the floor of the assay were thinned out.

B1: tRNA (parent)
chain: GUUCCGUUGGCGUAAUGGUAACGCGUCUCCCUCCUAAGGAGAAGACUGCGGGUUCGAGUCCCGUACGGAACG

Variants of: B1
Test: yeast fitness relative to wild type (ratio to wild type); higher = fitter; tRNA-Arg(CCU), competitive growth, 37 C, YPD
Summary of the method: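 Variants of the tRNA-Arg(CCU) gene were chemically synthesised with a 3% per-site mutation rate across 69 sites and placed at the native genomic locus in Saccharomyces cerevisiae. Six parallel replicates of the pooled strains were competed in YPD at 37°C for 24 hours, and gene amplicons from the start and end populations were read by 100-nucleotide paired-end sequencing. Darwinian fitness relative to wild type was derived from changes in genotype frequencies. Genotypes required ≥ 100 starting reads, and estimates < 0.5 were set to 0.5.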

| Variant | yeast fitness |
| --- | --- |
| GUUCCGUUGGCGUAAUAGUAACGCGUCUCUCUCCUAAGGAGAAGACUGUGGGUUCGAGUCCCGUACGGAACG | ≤ 0.5 |
| GUUCCGUUGGCGUAAUAGUAAUGCGUCUCCCUCCUAAGGAGAUGACUGCGGGUUCGAGUCCCGUACGGAACG | 0.639 |
| GUUCCGUUGGCGUAAUAGUAACGCGUGUCCCUCCUAAGGAGAAGACUGCGGGUUCGAGUCCCGUACAGAACG | 0.573 |
| GUUCCGUUGGCGUAAUAGUAACGAGUCUCCCUCCAAAGGAGAAGACUGCGGGUUCGAGUCCCGUACGGAACG | ≤ 0.5 |
| GUUCCGUUGGCGUAAUAGUAACGCGUGUCCCUCCUAAGCAGAAGACUGCGGGUUCGAGUCCCGUACGGAACG | ≤ 0.5 |
| GUUCCGUUGGCGUAAUAGUAACGCGUGUCCCUCCUAAGGAGAAGACUGCGGGUUCGAGACCCGUAAGGAACG | ≤ 0.5 |
| GUUCCGUUGGCGUAAUAGUAACGAGUCUCUCUCCUAAGGAAAAGCCUGCGGGUUCGACUCCCGUACGGAACG | ≤ 0.5 |
| GUUCCGUUGGCGUAAUAGUAACGGGUGUCCCUCCUAAGGAGAAGACUGCGGGUUCGAGUCCCGUACGGCACG | ≤ 0.5 |
| GUUCCGUUGGCGUAAUAGUAACGCGUCUCCAUUCUAAGGAGAAGACUGCGGGUUCGAGUCCCGUACGGAACG | ≤ 0.5 |
| GUUCCGUUGGCGUAAUAGUAACGCGUGUGCCUCCUAAGGAGAGGACUGCGGGUUCGAGUCCCGUACGGAACG | 0.561 |
| GUUCCGUUGGCGUAAUAGUAACGCGUCUCCCUCCUAAGGAGAAGUCUGCGGGUUCGAGUCCCGUACGGAACG | 0.763 |
| GUUCCGUUGGCGUAAUAGUAACGCGUCUCCCUCCUAAGGAGAAGCCUGCGGGUUCGAGUCCCGUACGGAACG | 0.735 |
| GUUCCGUUGGCGUAAUAGUAACGCGUCUUCCUUCUAAGGAGAAGACUGCGGGUUCGCGUCCCGUACGUAACG | ≤ 0.5 |
| GUUCCGUUGGCGUAAUAGUAACGCGUCUCCUUCCCAAGGAGAAGACUGCGGGUUCGGGUCCUGUACGGAACG | ≤ 0.5 |
| GUUCCGUUGGCGUAAUAGUAAUGCGUCUCCCUCCUAAGGAGAAGACUGCGGGUUCGAGUCCCGUAUGGAACG | 0.589 |
| GUUCCGUUGGCGUAAUAGUAACGCGUCUCCUUCCUAAGGAGAAGACUGGGGGUUCGAGUCCCGUACGGUACG | ≤ 0.5 |
| GUUCCGUUGGCGUAAUAGUAACGCGUCUCACUCCUAAGGAGAAGACUGCGGGUUCGAGUGCAGUACGGAACG | ≤ 0.5 |
| GUUCCGUUGGCGUAAUAGUAACGCGUCUCCAACCUAAGGAGAAGACUGCGGGUUCGGGUCCCGUACGGAACG | 0.545 |
| GUUCCGUUGGCGUAAUAGUAAUGCGUCUCCCACUUAGGGUGAAGACUGCGGGUUCGAGUCCCGUACGGUACG | ≤ 0.5 |

| Variant | yeast fitness |
| --- | --- |
| GUUCCGUUGGCGUAAUAGUAACGGGUGUCCCUCCUAAGGAGAAGACUGCGGGUUCGAGUCCCGUACGGAACG | 0.57 |
| GUUCCGUUGGCGUAAUAGUAACGCGUCUCUCUCCUAAGGAGAAGACUGUGGGUUCGAGUCCCGUAUGGCACG | ≤ 0.5 |
| GUUCCGUUGGCGUAAUAGUAACGCGUCUCUCUCCUAAGGAGAAGACUGCGGGUUCGAGUCCCGUACGGAACG | 0.82 |
| GUUCCGUUGGCGUAAUAGUAACGCGUUUCCCUCCCAAGGAGAAGACUGCGGGUUCGAGUCGCGUACGGAACG | ≤ 0.5 |
| GUUCCGUUGGCGUAAUAGUAACGCGUCUCCUUCCUAAGGAGAAGACUGGGGGUUCGAGUCCCGUACGGAACG | ≤ 0.5 |
| GUUCCGUUGGCGUAAUAGUAAUGCGUCUCCCUCCUACGGAGAAGACUGCGGGUUUGAGUCCCGUACGGAACG | ≤ 0.5 |
| GUUCCGUUGGCGUAAUAGUAACGCGUCUCCUUCCCAAGGAGAAGACUGCGGGUUCGAGUCCGGUACGGAACG | ≤ 0.5 |
| GUUCCGUUGGCGUAAUAGUAACGCGUCUCCGUCCUAAGGAGAACACUGCGGGUUCGAGUCCCGUACGGUACG | 0.528 |
| GUUCCGUUGGCGUAAUAGUAACGCGUCUUCCUCCUAAGGAGAAGACUGAGGGUUCGAGUCCUGUACGGAACG | ≤ 0.5 |
| GUUCCGUUGGCGUAAUAGUAACGCGUCUCCCUCCUAAGGAGAAGACUGCGGGUUCGCGUCCCGUACGGAACG | 0.581 |
| GUUCCGUUGGCGUAAUAGUAAGGCGUCUCCCUCCUAAGGAGAAGACUGCGGGUUCGAGUCCCGUACGGAACG | 0.837 |
| GUUCCGUUGGCGUAAUAGUAAAGCGUCUCCCUCCUAAGGAGAAGACUGCGGGUUCGAGUCCCGUACGGAACG | 0.645 |
| GUUCCGUUGGCGUAAUAGUAACGCGUCUCCCUCCUAAGGAGAAGUCUGCGGAUUCGAGUCUCGUACGGAACG | ≤ 0.5 |
| GUUCCGUUGGCGUAAUAGUAACGCGUCUGCCUCCUAAGGAGAGGACUGCGGGUUCGAGUCCCGUACGCAACG | ≤ 0.5 |
| GUUCCGUUGGCGUAAUAGUAACGUGUCUCCCUCCUAAGGAGAAGAUUGCGGGUUCGAGUACCGUACGGAACG | ≤ 0.5 |
| GUUCCGUUGGCGUAAUAGUAACGCGUGUCCCUCCUAAGGAGAAGACUGCGGGUUCGAGUCCCGUACGGAACG | 0.535 |
| GUUCCGUUGGCGUAAUAGUAACGCGUUUCCCUCCUAAGGAGAAGACUGCGGGUUCGAGUCCCGUACGGAACG | 0.711 |
| GUUCCGUUGGCGUAAUAGUAAUGCGUCUCCCUCCUAAGGAGAAGGUUGCGGGUUCGAGUCCCGUACGGAACG | 0.538 |
